In ChEMBL document CHEMBL4477191, “Haliclonadiamine Derivatives and 6-epi-Monanchorin from the Marine Sponge Halichondria panicea Collected at Iriomote Island” (J Nat Prod, 2016) one finds zone of inhibition, IC50 and inhibition data, which are given here for ten compounds.

Structures can show the parent of a compound that is named as a salt. Active and inactive are the calls of the source. No cut-off for these calls is given here. A value given as a limit tells only on which side of the number the result lay.

The test system of experiment [1] is Mycolicibacterium smegmatis. Nature of the experiment: Antimycobacterial activity against Mycobacterium smegmatis NBRC 3207 at 10 ug/disc after 2 days by paper disc method. The format is functional. The note with it: NBRC 3207, 48 h, read-out: IZ. In short, it runs like this:
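Paper disc diffusion. Strain kept in 20% glycerol at −80 °C, then grown 2 days at 37 °C in Middlebrook 7H9 broth with 0.05% polysorbate 80, 0.5% glycerol and 10% OADC. Adjusted to 1.0 × 10^6 CFU/mL and spread on the same medium with 1.5% agar. Sample in CH3OH dried onto 6 mm discs. Plates incubated 37 °C, 2 days. Inhibition zone read in mm. Streptomycin sulfate (5 μg/disc) positive control; CH3OH negative control.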

For experiment [2], the system named is Huh-7. Nature of the experiment: Cytotoxicity against human HuH7 cells assessed as reduction in cell viability after 72 hrs by WST-1 assay. Type of experiment: functional, cell-based. The note with it: Huh-7, 72 h. The method, boiled down:
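Cells seeded at 1 × 10^4 per well, cultured overnight, then exposed to compound for 72 h. WST-1 (0.5 mM) with 1-PMS (0.02 mM) in medium added for 60 min at 37 °C. Absorbance read at 438 nm, reference 620 nm. Viability expressed as percent of 0.1% EtOH-treated controls. IC50 reported.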

Experiment [3] relates to Mycolicibacterium smegmatis. Put plainly: Antimycobacterial activity against Mycobacterium smegmatis NBRC 3207 at 5 ug/disc after 2 days by paper disc method. The format is functional. The note with it: NBRC 3207, 48 h, read-out: IZ. The method, boiled down: (§1)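 Strain stored in 20% glycerol at −80 °C. Grown in Middlebrook 7H9 broth with 0.05% polysorbate 80, 0.5% glycerol and 10% OADC at 37 °C for 2 days, then adjusted to 1.0 × 10^6 CFU/mL and spread on the same medium with 1.5% agar. Samples in CH3OH dried onto 6 mm filter discs, incubated 37 °C for 2 days. Read-out is inhibition zone (mm). Streptomycin sulfate 5 μg/disc as positive control, CH3OH as negative control.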

Experiment [4] deals with Mycolicibacterium smegmatis. Put plainly: Antimycobacterial activity against Mycobacterium smegmatis NBRC 3207 at 10 to 20 ug/disc after 2 days by paper disc method. Type of experiment: functional, organism-based. The method, boiled down: as §1

As usually defined, the IC50 is the midpoint of a concentration-inhibition curve. As for `N[C@@H]1C[C@@H]2CCCC[C@H]2[C@@H]1/C=C\C=C\[C@H]1[C@@H]2CCCC[C@H]2C[C@@H]1N`, in experiment [1], the zone of inhibition at 10 µg/disc stood at 7 mm. Besides, in experiment [2], the IC50 came to 7.8 µM.

Regarding `C1=C/[C@H]2[C@@H]3CCCC[C@H]3C[C@@H]2NCCCN[C@@H]2C[C@@H]3CCCC[C@H]3[C@@H]2/C=C/1` [HALICLONADIAMINE], the zone of inhibition at 10 µg/disc in experiment [1] was 16 mm. Also, the IC50 in experiment [2] is 3.6 µM. Consider `CN[C@@H]1[C@H](O[C@H]2[C@H](O[C@H]3[C@H](O)[C@@H](O)[C@H](N=C(N)N)[C@@H](O)[C@@H]3N=C(N)N)O[C@@H](C)[C@]2(O)C=O)O[C@@H](CO)[C@H](O)[C@H]1O` [STREPTOMYCIN SULFATE], for which the zone of inhibition at 5 µg/disc in experiment [3] worked out at 30 mm. Take `COc1cccc2c1C(=O)c1c(O)c3c(c(O)c1C2=O)C[C@@](O)(C(=O)CO)C[C@@H]3O[C@H]1C[C@H](N)[C@H](O)[C@H](C)O1` [DOXORUBICIN]: the IC50 in experiment [2] is 0.4 µM. Turning to `C1=C\[C@H]2[C@@H]3CCCC[C@H]3C[C@@H]2NCCCN[C@@H]2C[C@@H]3CCCC[C@H]3[C@@H]2/C=C/1`, the zone of inhibition at 10 µg/disc in experiment [1] came out at 12 mm. Moreover, the IC50 in experiment [2] is over 10 µM. Regarding `CCCCC[C@H]1O[C@@H]2CC[C@H]1NC(=N)N2`, the inhibition result in experiment [4] is “inactive”. For the same compound, in experiment [2], the concentration for half-maximal inhibition (IC50) is over 10 µM. With `CCCCC[C@@H]1O[C@@H]2CC[C@H]1NC(=N)N2`, the inhibition entry in experiment [4] is “inactive”. Besides, in experiment [2], the IC50 is over 10 µM. Regarding `C1=C/[C@H]2[C@@H]3CCCC[C@H]3C[C@H]2NCCCN[C@@H]2C[C@@H]3CCCC[C@H]3[C@@H]2/C=C/1`, in experiment [1], the zone of inhibition at 10 µg/disc was 12 mm. For the same compound, in experiment [2], the IC50 came out at 3.9 µM.

Turning to `C1=C\[C@H]2[C@@H]3CCCC[C@H]3C[C@H]2NCCCN[C@H]2C[C@@H]3CCCC[C@H]3[C@@H]2/C=C/1`, the zone of inhibition at 10 µg/disc in experiment [1] was found to be 7 mm. In addition, the IC50 in experiment [2] turned out to be 6.7 µM. On the same counts, the results for `N[C@@H]1C[C@@H]2CCCC[C@H]2[C@@H]1/C=C/C=C\[C@H]1[C@@H]2CCCC[C@H]2C[C@@H]1N` are 8 mm and 7.2 µM.
